# Measured values gathered from unrelated publications.
# Protocols differ between the studies behind these lines.
# Medium: Caco-2
SMILES,concentration,time,pH,Papp A→B [×10⁻⁶ cm/s]
O=C(COCc1cccnc1)C12CC3CC(CC(C3)C1)C2,20 µM,,,6.3
Nc1cc(N2CCCCC2)nc(N)[n+]1[O-],10 µM,2 h,pH 7.4,4.18
COc1cc(Cl)c(C(=O)N[C@@H](CN[C@H]2CC[C@@H](N)CC2)Cc2ccc(C#N)cc2)cc1-c1ccc(CN[C@H](C)c2ccc(C)cc2)o1,2 µM,2 h,pH 7.2,3.9
C=CC(=O)Nc1cc(Nc2nccc(-c3cn(C)c4ccccc34)n2)c(OC)cc1N(C)CCN(C)C,,,pH 6.5,12.5
CC(C)NCC(O)COc1cccc2ccccc12 (stereo not shown),,,,46.5
O=C(C1CCCCC1)N1CC(=O)N2CCc3ccccc3C2C1 (stereo not shown),,,,38.4
COCCc1ccc(OCC(O)CNC(C)C)cc1 (stereo not shown),,,,16.6
CC(C)c1cccc2c(-c3ccccc3)cc(-c3ccc(-c4ccc(C(=O)O)cc4)[nH]3)nc12,,,,1.61
C[C@H]1O[C@@H](O[C@H]2[C@@H](O)C[C@H](O[C@H]3[C@@H](O)C[C@H](O[C@H]4CC[C@@]5(C)[C@H](CC[C@@H]6[C@@H]5C[C@@H](O)[C@]5(C)[C@@H](C7=CC(=O)OC7)CC[C@]65O)C4)O[C@@H]3C)O[C@@H]2C)C[C@H](O)[C@@H]1O,5 µM,1 h,,1.3
O=C(O)COc1cccc(Oc2ccc(-c3noc(-c4ccc(O)cc4)n3)cc2)c1,,2 h,pH 7.4,5.3
Cc1ncsc1-c1ccc(CNC(=O)[C@@H]2C[C@@H](O)CN2C(=O)[C@@H](NC(=O)C2(F)CC2)C(C)(C)C)c(OCCOCCOCCN2CCN(c3cc(-c4ccccc4O)nnc3N)CC2)c1,,2 h,pH 7.2,0.11
Cn1c(=O)c2c(nc(S)n2C)n(C)c1=O,10 µM,2 h,,0.9
COc1cc(F)ccc1-c1ncnc(Nc2cccc(C[S@](C)(=N)=O)c2)n1,2 µM,2 h,pH 7.2,3.5
O=C1C[C@@H](c2ccc(O[C@@H]3O[C@H](CO)[C@@H](O)[C@H](O)[C@H]3O)cc2)Oc2cc(O)ccc21,,2 h,,> 1
COCCc1ccc(OCC(O)CNC(C)C)cc1 (stereo not shown),,,pH 6.5,13.3
Cn1c(S)nc2c1c(=O)n(Cc1ccccc1)c(=O)n2C,10 µM,2 h,,10
